Measurements as given in ChEMBL document CHEMBL1125077, “Synthetic and computer-assisted analyses of the pharmacophore for the benzodiazepine receptor inverse agonist site” (J Med Chem, 1990).

Tests used:
[1] = target: GABA-A receptor; anion channel; experiment: In vitro inhibition of 3[H]Diazepam binding to Benzodiazepine receptor from rat cerebral cortical membranes; assay type: cell membranes, Membrane
Summary of the method: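 Rat cerebral cortex (decapitation) homogenized in 50 mM Tris-HCl pH 7.4, spun 20000g 20 min at 4 °C, washed three times, resuspended in 50 volumes buffer. Incubated with [3H]diazepam (final 2 nM) at 4 °C for 120 min, then filtered on GF/B with ice-cold buffer washes. Nonspecific binding taken with 10 μM flunitrazepam. IC50 from Hill plots, at least six inhibitor concentrations, mean of three or more experiments.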

[2] = target: GABA-A receptor; anion channel; experiment: In vitro inhibition of 3[H]Diazepam binding to Benzodiazepine receptor from rat cerebral cortical membranes; value ranges from 4-12 nM; assay type: cell membranes, Membrane

Row | SMILES | IC50 [1] | IC50 [2]
1 | COC(=O)c1cc2c3ccccc3n3c(=O)ccc(n1)c23 | 100 nM | 
2 | CCOC(=O)c1cc2c(cn1)[nH]c1ccccc12 | 5 nM | 
3 | CC(C)Oc1cc2c(cn1)[nH]c1ccccc12 | 500 nM | 
4 | CCCC(=O)c1cc2c(cn1)[nH]c1ccccc12 | 2.8 nM | 
5 | c1ccc2c(c1)[nH]c1c2ccc2[nH]c3ccccc3c21 | 1970 nM | 
6 | S=C=Nc1cc2c3ccccc3nc-2c[nH]1 |  | 4 nM
7 | Cc1ccc2c(c1)[nH]c1c3c4ccccc4nc-3c[nH]c12 | 10 nM | 
8 | Cc1cccc2[nH]c3c4c5ccccc5nc-4c[nH]c3c12 | 6860 nM | 
9 | C[n+]1cc2[nH]c3ccccc3c2c2[nH]c3ccccc3c21 | 4660 nM | 
10 | CCc1nc2c3ccccc3[nH]c2c2c1[nH]c1ccccc12 | 285 nM | 
11 | Cc1nccc2c1[nH]c1ccccc12 [HARMAN] | 12400 nM | 

Now from value to compound, other results behind:

Row | IC50 [1] | SMILES | IC50 [2]
12 | 5000 nM | CCOC(=O)c1cc2c3ccccc3c(N=O)c-2c[nH]1 | 
13 | 10 nM | CC(C)(C)OC(=O)c1cc2c3ccccc3nc-2c[nH]1 | 
14 | 7540 nM | CCc1nc(C(=O)OC)cc2c1[nH]c1ccccc12 | 
15 | 98 nM | CCCCOc1cc2c(cn1)[nH]c1ccccc12 | 
16 | 245 nM | CCCCc1cc2c(cn1)[nH]c1ccccc12 | 
17 | 1700 nM | CCOC(=O)c1cc2c(cn1)sc1ccccc12 | 
18 | 680 nM | CCOC(=O)c1cc2c(cn1)Cc1ccccc1-2 | 
19 | 2400 nM | CCOC(=O)c1cc2c(cn1)nc(O)c1ccccc12 | 
20 | 750 nM | CC(C)(C)COC(=O)c1cc2c3ccccc3nc-2c[nH]1 | 
21 | 9200 nM | CCOC(=O)c1cc2c(cn1)oc1ccccc12 | 
22 | 9 nM | COC(=O)c1cc2c3ccccc3n(C(C)=O)c2cn1 | 
23 | 653 nM | COC(=O)c1cc2[nH]c3ccccc3c2cn1 | 
